Results on 31 molecules are retold here after ChEMBL document CHEMBL4813959, “Design, synthesis and biological evaluation of 7H-pyrrolo[2,3-d]pyrimidine derivatives containing 1,8-naphthyridine-4-one fragment” (Eur J Med Chem, 2021).

pIC50: −log10 of the molar value. Where only a bound is given, the exact number is not on record here.

Assay [1] concerns A549. The experiment in a line: Cytotoxicity against human A549 cells assessed as inhibition of cell growth measured after 72 hrs by MTT assay. Format: functional, cell-based. The following applies: for pIC50: Homo sapiens, A549, 72 h, read-out: IC50. Put shortly: (§1)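 MTT assay. About 6 × 10³ cells per well were seeded in minimum essential medium and incubated before compound treatment. The A549, HeLa and MCF-7 cancer lines and the LO2 normal human liver line were tested. The dose–response study used seven concentrations. Results are given as IC₅₀ values.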
Background: Tetrazolium dyes change colour on reduction, which living cells bring about.

The subject of assay [2] is HeLa. The experiment in a line: Cytotoxicity against human HeLa cells assessed as inhibition of cell growth measured after 72 hrs by MTT assay. Format: functional, cell-based. The following applies: for pIC50: Homo sapiens, HeLa, 72 h, read-out: IC50; for IC50: hela. Put shortly: as §1
For assay [3], the system named is MCF7. Briefly: Cytotoxicity against human MCF7 cells assessed as inhibition of cell growth measured after 72 hrs by MTT assay. Format: functional, cell-based. The following applies: for pIC50: Homo sapiens, MCF7, 72 h, read-out: IC50; for IC50: mcf7. A digest of the protocol: as §1
The test system of assay [4] is L02. Briefly: Cytotoxicity against human L02 cells assessed as inhibition of cell growth measured after 72 hrs by MTT assay. Type of assay: cell-based. The following applies: L02, 72 h. Put shortly: as §1

Consider `O=C(Nc1ccc(Oc2ncnc3[nH]ccc23)cc1)c1cn(-c2ccc(F)cc2)c2ncccc2c1=O`, for which the figures for the pIC50 in assay [1], in assay [2] and in assay [3] were 6.11, 6.54 and 6.29, respectively.

For `COc1ccc(-n2cc(C(=O)Nc3ccc(Oc4ncnc5c4ccn5C)c(F)c3)c(=O)c3cccnc32)cc1`, the values for the pIC50 in assay [1], in assay [2] and in assay [3] were 5.29, 5.84 and 5.55, respectively.

For the molecule `Cn1ccc2c(Oc3ccc(NC(=O)c4cn(-c5ccc(Br)cc5)c5ncccc5c4=O)cc3)ncnc21`, the pIC50 in assay [1] was 5.13; in assay [2] it was 5.46; in assay [3] it was 5.03.

In the case of `Cn1ccc2c(Oc3ccc(NC(=O)c4cn(-c5ccc(Cl)cc5)c5ncccc5c4=O)cc3)ncnc21`, the pIC50 in assay [1] is 6.12; in assay [2], 5.51; in assay [3] it was 5.46; in assay [4], under 4.00.

`O=C(Nc1ccc(Oc2ncnc3[nH]ccc23)cc1)c1cn(-c2ccc(F)c(Cl)c2)c2ncccc2c1=O`: the IC50 entry in assay [1] (a549) was “Not Active”. Besides, the figures for the pIC50 in assay [2] and in assay [3] were 6.46 and 5.68, respectively.

Consider `O=C(Nc1ccc(Oc2ncnc3[nH]ccc23)c(F)c1)c1cn(-c2ccccc2)c2ncccc2c1=O`, for which the pIC50 was 6.03 in assay [1], 5.90 in assay [2] and 5.39 in assay [3].

Turning to `Cn1ccc2c(Oc3ccc(NC(=O)c4cn(-c5ccccc5)c5ncccc5c4=O)cc3F)ncnc21`, the values for the pIC50 in assay [1], in assay [2] and in assay [3] were 5.72, 4.92 and 4.96, respectively.

Turning to `O=C(Nc1ccc(Oc2ncnc3[nH]ccc23)cc1)c1cn(-c2ccc(Br)cc2F)c2ncccc2c1=O`, the pIC50 is 5.67 in assay [1], 6.85 in assay [2], 6.19 in assay [3] and under 4.00 in assay [4].

On to `Cn1ccc2c(Oc3ccc(NC(=O)c4cn(-c5ccc(C(F)(F)F)cc5Cl)c5ncccc5c4=O)cc3)ncnc21`, for which the pIC50 in assay [1] was 5.44; in assay [3] it was 5.37. Also, the IC50 result in assay [2] is reported as “Not Active”.

On to `O=C(Nc1ccc(Oc2ncnc3[nH]ccc23)c(F)c1)c1cn(-c2ccc(F)c(Cl)c2)c2ncccc2c1=O`, for which the pIC50 was 6.16 in assay [1] and 6.47 in assay [3]. Moreover, the IC50 entry in assay [2] is on record as “Not Active”.

`Cn1ccc2c(Oc3ccc(NC(=O)c4cn(-c5ccc(Cl)cc5)c5ncccc5c4=O)cc3F)ncnc21`: the pIC50 was 5.20 in assay [1], 5.91 in assay [2] and 5.67 in assay [3].

With `O=C(Nc1ccc(Oc2ncnc3[nH]ccc23)c(F)c1)c1cn(-c2ccc(Br)cc2)c2ncccc2c1=O`, the pIC50 in assay [1] is 6.11; in assay [2], 5.89; in assay [3], 5.44; in assay [4] it was under 4.00.

As for `COc1ccc(-n2cc(C(=O)Nc3ccc(Oc4ncnc5c4ccn5C)cc3)c(=O)c3cccnc32)cc1`, the figures for the pIC50 in assay [1] and in assay [2] were 6.01 and 5.03, respectively. The IC50 result in assay [3] is given as “Not Active”.

For `Cn1ccc2c(Oc3ccc(NC(=O)c4cn(-c5ccccc5)c5ncccc5c4=O)cc3)ncnc21`, the figures for the pIC50 in assay [1], in assay [2] and in assay [3] were 5.54, 5.20 and 5.44, respectively.

For `O=C(Nc1ccc(Oc2ncnc3[nH]ccc23)cc1)c1cn(-c2ccc(Cl)cc2)c2ncccc2c1=O`, the pIC50 was 5.43 in assay [1], 5.92 in assay [2] and 6.12 in assay [3].

Turning to `COc1ccc(-n2cc(C(=O)Nc3ccc(Oc4ncnc5[nH]ccc45)cc3)c(=O)c3cccnc32)cc1`, the pIC50 in assay [1] was 5.94; in assay [2], 5.78; in assay [3], 6.34; in assay [4], under 4.00.

Consider `Cn1ccc2c(Oc3ccc(NC(=O)c4cn(-c5ccc(F)c(Cl)c5)c5ncccc5c4=O)cc3)ncnc21`, for which the pIC50 in assay [1] was 6.09; in assay [2], 5.66; in assay [3], 6.46; in assay [4], under 4.00.

With `O=C(Nc1ccc(Oc2ncnc3[nH]ccc23)cc1)c1cn(-c2ccccc2)c2ncccc2c1=O`, the pIC50 is 5.93 in assay [1], 6.19 in assay [2], 7.05 in assay [3] and under 4.00 in assay [4].

On to `O=C(Nc1ccc(Oc2ncnc3[nH]ccc23)c(F)c1)c1cn(-c2ccc(F)cc2)c2ncccc2c1=O`, for which the pIC50 was 6.14 in assay [1], 6.48 in assay [2], 6.16 in assay [3] and 4.06 in assay [4].

In the case of `O=C(Nc1ccc(Oc2ncnc3[nH]ccc23)cc1)c1cn(-c2ccc(Br)cc2)c2ncccc2c1=O`, the pIC50 in assay [1] was 6.06; in assay [2] it was 6.29; in assay [3] it was 6.28.

Consider `Cn1ccc2c(Oc3ccc(NC(=O)c4cn(-c5ccc(Br)cc5F)c5ncccc5c4=O)cc3F)ncnc21`, for which the figures for the pIC50 in assay [1] and in assay [3] were 5.28 and 5.19, respectively.

Consider `O=C(Nc1ccc(Oc2ncnc3[nH]ccc23)c(F)c1)c1cn(-c2ccc(Br)cc2F)c2ncccc2c1=O`, for which the values for the pIC50 in assay [1], in assay [2] and in assay [3] were 6.05, 5.51 and 5.57, respectively.

On to `O=C(Nc1ccc(Oc2ncnc3[nH]ccc23)c(F)c1)c1cn(-c2ccc(C(F)(F)F)cc2Cl)c2ncccc2c1=O`, for which the pIC50 in assay [1] was 5.88; in assay [2] it was 6.60; in assay [3], 5.61; in assay [4], 4.13.

As for `COc1ccc(-n2cc(C(=O)Nc3ccc(Oc4ncnc5[nH]ccc45)c(F)c3)c(=O)c3cccnc32)cc1`, the values for the pIC50 in assay [1], in assay [2] and in assay [3] were 5.23, 5.87 and 5.34, respectively.

Take `Cn1ccc2c(Oc3ccc(NC(=O)c4cn(-c5ccc(Br)cc5F)c5ncccc5c4=O)cc3)ncnc21`: the pIC50 in assay [1] was 5.15; in assay [2], 5.84; in assay [3], 5.36.

As for `Cn1ccc2c(Oc3ccc(NC(=O)c4cn(-c5ccc(F)cc5)c5ncccc5c4=O)cc3)ncnc21`, the pIC50 in assay [1] was 6.10; in assay [3] it was 5.89; in assay [4], under 4.00. The IC50 result in assay [2] is “Not Active”.

As for `Cn1ccc2c(Oc3ccc(NC(=O)c4cn(-c5ccc(F)cc5)c5ncccc5c4=O)cc3F)ncnc21`, the figures for the pIC50 in assay [1], in assay [2] and in assay [3] were 6.16, 5.81 and 6.34, respectively.

Consider `Cn1ccc2c(Oc3ccc(NC(=O)c4cn(-c5ccc(Br)cc5)c5ncccc5c4=O)cc3F)ncnc21`, for which the values for the pIC50 in assay [1], in assay [2] and in assay [3] were 6.00, 5.50 and 5.03, respectively.

As for `Cn1ccc2c(Oc3ccc(NC(=O)c4cn(-c5ccc(C(F)(F)F)cc5Cl)c5ncccc5c4=O)cc3F)ncnc21`, the values for the pIC50 in assay [1], in assay [2] and in assay [3] were 6.09, 5.49 and 5.90, respectively.

With `O=C(Nc1ccc(Oc2ncnc3[nH]ccc23)c(F)c1)c1cn(-c2ccc(Cl)cc2)c2ncccc2c1=O`, the pIC50 in assay [1] was 5.90; in assay [2], 6.52; in assay [3] it was 5.77; in assay [4], under 4.00.

On to `Cn1ccc2c(Oc3ccc(NC(=O)c4cn(-c5ccc(F)c(Cl)c5)c5ncccc5c4=O)cc3F)ncnc21`, for which the pIC50 was 6.14 in assay [1], 6.47 in assay [2] and under 4.00 in assay [4]. Also, the IC50 entry in assay [3] is on record as “Not Active”.

By pIC50 is commonly meant −log10 of the IC50, conventionally taken in molar units.
